Measured values as given in publication PMC6265067 (Nature, 2018).

Key:
D14 / D3 = assay: AlphaScreen assay of GST-D14 / His-D3 interaction in response to GR24; assay type: binding, O. sativa; details: increasing GR24, pH 6.5, mean ± s.d. of biological triplicates
Outline: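 GST-D14 is held on glutathione donor beads and His-D3 (ASK1-D3 complex, 1 μM) on anti-6xHis acceptor beads, both at 5 μg/ml. D14 at 100–500 nM. Buffer is 50 mM MES, 150 mM NaCl, 1 mM DTT, 0.1 mg/ml BSA. GR24 is titrated. Signal is read at 520–620 nm after 680 nm excitation, averaged over three experiments.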

AtSMXL7-YFP = assay: SMXL7-YFP level in tobacco epidermal cells; assay type: cell-based, Arabidopsis thaliana, expressed in Nicotiana benthamiana; details: co-expressed with D14-CTH-mCherry; 10 μM GR24, 120 min; n=7 nuclei; p = 4.401×10^−2
D14-D3-ASK1 = assay type: binding, O. sativa (ASK1: A. thaliana); details: for complex formation with D14-D3-ASK1: in the presence of GR24 (100–200 μM)
Outline: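 Purified proteins (20–50 μM) were preincubated for 1 h at 4 °C with 100–200 μM GR24, or with acetone as control, in 20 mM HEPES pH 7.0, 150 mM NaCl, 2 mM DTT. Samples were run on Superdex-200 Increase 10/300 at 0.5 mL/min. Fractions of 0.5 ml were analysed by SDS-PAGE with Coomassie staining; repeated at least three times.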

D14 / D53-D2 = assay: GST-pulldown of D14 and D53-D2 in the presence of D3-CTH; assay type: binding, O. sativa; details: in the presence of GR24, repeated thrice
Outline: (§1)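 GST-tagged bait (~20–40 μg) and His-tagged or untagged prey (~10–25 μg) were incubated with GST beads for 30 min at 4 °C in 40 mM Tris-HCl pH 7, 100 mM NaCl, 2 mM DTT, 0.01% BSA. GR24 was at 20–100 μM with acetone as control. Beads were washed in 250 mM NaCl buffer with 0.01% Tween 20 and eluted with SDS sample buffer or 5 mM glutathione. Read-out: SDS-PAGE with Ponceau or anti-GST/anti-His Western.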

D53-D2 / D14 = assay: AlphaScreen assay of D53-D2-D14 interaction; assay type: binding, O. sativa; details: DMSO control, mean ± s.d. of biological triplicates
Outline: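 AlphaScreen proximity read. The GST-tagged partner sits on glutathione donor beads and the His-tagged partner on anti-6xHis acceptor beads (5 μg/ml each). Uses 100–500 nM D14 or D53 and 1 μM ASK1-D3 in 50 mM MES pH 6.5, 150 mM NaCl, 1 mM DTT, 0.1 mg/ml BSA. Excitation 680 nm, emission 520–620 nm. Peptide reactions carry matched DMSO; DMSO-only serves as control.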

D14 [1] = target: T1, D14 (Oryza sativa subsp. japonica, UniProt Q10QA5); assay: AlphaScreen competition of D3-CTH peptide with His-D3 for binding GST-D14; parameters: species or system O. sativa; details: 10 μM GR24 (saturating), dose-dependent, 50 mM MES pH 6.5, 150 mM NaCl, 1 mM DTT, 0.1 mg/ml BSA, mean ± s.d. of biological triplicates
T1 sequence (Q10QA5 52-318): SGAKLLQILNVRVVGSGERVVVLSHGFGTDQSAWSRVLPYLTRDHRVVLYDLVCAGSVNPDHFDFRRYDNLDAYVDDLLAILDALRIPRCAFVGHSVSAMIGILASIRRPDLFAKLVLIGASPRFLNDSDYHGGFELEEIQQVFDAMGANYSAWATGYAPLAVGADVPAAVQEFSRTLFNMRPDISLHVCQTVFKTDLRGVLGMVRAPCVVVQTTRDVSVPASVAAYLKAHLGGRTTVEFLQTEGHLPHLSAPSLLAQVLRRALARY

D53 = D53 stability in a reconstituted cell-free system; assay type: biochemical, O. sativa (extract: Arabidopsis seedlings); details: max2–1 seedling extract; 10 μM GR24; 22 °C
D14 [2] = target: T1, D14; assay: Pull-down assay with GST-tagged D53-N, D53-D1 or D53-D2 and His-D14; assay type: binding, O. sativa; details: GST-tagged D53 domains, GR24
Outline: as §1

D14 [3] = target: T1, D14; assay: YLG hydrolysis assay; assay type: biochemical, O. sativa
Outline: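 Recombinant rice D14 (residues 52–318, SUMO tag cleaved) at 1–2 μg, with co-expressed ASK1-D3 complex and D53-D2, plus YLG. Buffer is 50 mM MES pH 6.5, 150 mM NaCl, 1 mM DTT under plate seal. Fluorescence (ex 480/em 520 nm) is read every 10 s over 50–60 min and converted to fluorescein concentration via a standard curve before curve fitting. Repeated at least three times.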

## CC1=C[C@H](O/C=C2/C(=O)O[C@@H]3c4ccccc4C[C@H]23)OC1=O [GR24]
D14 / D3
  D3-D14 interaction: GR24-dependent D3-D14 interaction
AtSMXL7-YFP
  SMXL7 reduction upon GR24 treatment: 11.8%

## CCOC(=O)c1ccccc1-c1c2ccc(=O)cc-2oc2cc(OC3C=C(C)C(=O)O3)ccc12 (stereo not shown) [YLG, Yoshimulactone Green, reference compound]
D14-D3-ASK1; Superdex-200, in the presence of YLG
  complex assembly among D14, D3-ASK1 and D53-D2: can induce complex assembly among D14, D3-ASK1, and the D53-D2 domain

## D3-CTH peptide: 28 amino acids D3-CTH peptide (28aa, D3_693–720), O. sativa (ENDLMFTEMRAESWLRFEVQLNSRQIDD; UniProt Q5VMP0 693-720, looked up, fragment)
D14 / D53-D2
  stimulation of D14 and D53-D2 pulling down each other: able to stimulate D14 and D53-D2 to pull down each other in the presence of GR24
D53-D2 / D14
  promotion of D53-D2-D14 interaction: elicited the same effect in a dose-dependent manner
D14 [1]
  competition with D3 for binding D14: able to compete with D3 for binding D14

## D3_693–707: 15aa D3 peptide (ENDLMFTEMRAESWL; UniProt Q5VMP0 693-707, looked up, fragment)
D53-D2 / D14
  promotion of D53-D2-D14 interaction: did not stimulate binding

## D3_708–720: 13aa D3 peptide (RFEVQLNSRQIDD; UniProt Q5VMP0 708-720, looked up, fragment)
D53-D2 / D14
  promotion of D53-D2-D14 interaction: did not stimulate binding

B1: C-terminally truncated D3 mutant protein: D3ΔCTH (O. sativa, residues 1–693) co-expressed with ASK1 (protein, UniProt Q5VMP0 1-693, looked up, fragment)
chain: MAEEEEVEEGRSSSSAILDLPEPLLLHILSFLTDVRSRHRAALACGRMRAAERATRSELSLRGDPRSPGFLFLSHAFRFPALEHLDLSLVSPWGHPLLSSVPPCGGGGGGAPSASSSSGMNVYHPEAISEQNAFIAARLAGCFPAVTSLAVYCRDPTTLANLTPHWQASLRRVKLVRWHQRPPTLPDGADLEPLLETCAALRELDLSEFYCWTEDVVRALTTHPSATAALTHLDLGLAAATDGFKSSELGPIAASCPNLRKLVAPCLFNPRFSDCVGDDALLSLATSCPRLTVLRLSEPFEAAANIQREEAAITVAGLVAFFAALPALEDFTMDLQHNVLEAAPAMEALARRCPRIKFLTLGSFQGLCKASWLHLDGVAVCGGLESLYMKNCQDLTDASLAAIGRGCRRLAKFGIHGCDLVTSAGIRRLAFTLRPTLKEVTVLHCRLLHTAECLTALSPIRDRIESLEINCVWNTTEQPCSVANGTTTECDPEDDELGEVYESAAKKCRYMEFDDLGSWEMLRSLSLWFSAGQLLSPLISAGLDSCPVLEEISIKVEGDCRTCPRPAPRTIFGLSDLAGFPVLAKMKLDLSEAVGYALTAPTGQMDLSLWERFYLHGIESLQTLYELDYWPPQDKDVHHRSLTLPAVGLIQRCVGLRKLFIHGTTHEHFMTFFLSIPNLRDMQLREDYYPAPE
modifications: co-expressed with ASK1
D53
  restoration of D53-degrading activity of max2–1 extracts: nor restore the D53 degradation activity of the max2–1 extracts
D14-D3-ASK1; sizing column, D14-GR24, D53-D2
  ternary complex with D14 and D53-D2: could neither form a ternary complex with D14 and D53-D2 on a sizing column

B2: D53 D2 domain: D53 D2 domain (D53-D2, 718–1,131) (protein)
chain: NSDLSNYKLLVERLFKVVGRQEEALSAICESIVRCRSTESRRGPNRNDIWLCFHGSDSMAKKRIAVALAELMHGSKDNLIYLDLNLQDWDDSSFRGKTGIDCIVEQLSKKRQSVLFLDNIDRADCLVQDSLSDAIKSGRFQDMRGKVVDINDSIVVLSRSMIQGSKNGLEEGLSFSEEKILATRGHRLKILVEPGRAITSGCPSGKVVVSPRHFLTKIQASLCSGSISKRKLSISDDQEKLQESPSSSKRLHRTSSVPFDLNLPVDEDEPLDADDDSSSHENSYGNTEKSIDALLHSVDGSINFKPFDFDKLADDMLQEFSNILRKNLGSECMLEIDVGAMEQILAAAWKSEEDRKPVPTWLEQVFARSLDELKLKRKHVSSSTLRLVACEDTVPAVKGDGLGVLLPPRIILDC
modifications: left off: GST, end not stated, kept
D14 [2]
  binding D14: solely responsible for binding D14 in a GR24-dependent manner
D14 [3]; D14 + ASK1-D3, D53-D2 at two concentrations
  effect on D3-ASK1-arrested D14 kinetics: little change in the enzymatic kinetics
D14-D3-ASK1; Superdex-200
  complex formation with D14-D3-ASK1: can form a stable complex with D14-D3-ASK1 in the presence of GR24
D14-D3-ASK1; Superdex-200, ± ASK1-D3, GR24
  requirement for stable association with D14: stably associated with D14 only in the presence of D3 and GR24

B3: D53: Full length D53 (O. sativa), expressed as a GST fusion protein (protein)
chain: MPTPVAAARQCLSPAAVPALDAAVASSRRRAHAQTTSLHLISSLLAPPAPPLLRDALARARSAAYSPRVQLKALDLCFAVSLDRLPSVSASSSSSGAADEPPVSNSLMAAIKRSQANQRRNPDTFHFYHQAATAQTPAAVKVELSHLVLAILDDPVVSRVFAEAGFRSGDIKLAILRPAPPMPLLGRLPTRTRPPPLFLCSFAAADDADVPSPAGNLAGAGEENCRRIAEILSRGRNPMLVGVGAASAADDFAAASPYRIIHVDPNTIDRSDLGVAAAMASATSGLIISIGDLKQLVPDEDAEAQEKGRRVVAEVTRVLETHSKVGRVWVMGWSATYETYLAFLSKFPLVDKDWDLQLLPITAVHAAATAGPAAAAAGLMPPATTVAAFSKPAASLMDSFVPFGGFLCDNYEENSLTANSCPQALRCQQCNDKYEQEVATIISASGITAEDHHQGGLPSLLQNGSMMGPNNGFDPVKARDDRMVLNSKILNLRKKWNEYCLRLHQDHQRINRDPYKPFPRYIGVPTDKERSANSSKGSESVGVQKDVIKPCAVSAVHSSSTARPISSPSVTNKRNEDLVLNLQARHSKSDENLQERGMQSQHGTLSNVDNPDDHVSPSSAAPVETDLVLGTPRECSSKGSSSTCSKRVEDSERSVHLVPKKVDDLNLKHPQLSVQPNSCSWSSINVGKTSHSTLHSVASGGFSAFGQWQKRSPLAAQNSDLSNYKLLVERLFKVVGRQEEALSAICESIVRCRSTESRRGPNRNDIWLCFHGSDSMAKKRIAVALAELMHGSKDNLIYLDLNLQDWDDSSFRGKTGIDCIVEQLSKKRQSVLFLDNIDRADCLVQDSLSDAIKSGRFQDMRGKVVDINDSIVVLSRSMIQGSKNGLEEGLSFSEEKILATRGHRLKILVEPGRAITSGCPSGKVVVSPRHFLTKIQASLCSGSISKRKLSISDDQEKLQESPSSSKRLHRTSSVPFDLNLPVDEDEPLDADDDSSSHENSYGNTEKSIDALLHSVDGSINFKPFDFDKLADDMLQEFSNILRKNLGSECMLEIDVGAMEQILAAAWKSEEDRKPVPTWLEQVFARSLDELKLKRKHVSSSTLRLVACEDTVPAVKGDGLGVLLPPRIILDC
modifications: left off: GST, end not stated, kept
D14 [3]; D14 + D3-CTH, initial reaction and slow linear phase
  effect on D14 inhibited by D3 C-terminal peptide: robustly blocked the inhibition of the enzymatic activity of D14 by the D3 C-terminal peptide
D14-D3-ASK1; Superdex-200
  complex formation with D14-D3-ASK1: can form a stable complex with D14-D3-ASK1 in the presence of GR24
